In ChEMBL document CHEMBL4765454, “Betulinic acid derived amides are highly cytotoxic, apoptotic and selective” (Eur J Med Chem, 2020):
The source made the active and inactive calls. No cut-off for these calls is given here.

Assays:
A-375 [1] = test: Induction of apoptosis in human A375 cells assessed as early apoptotic cells at 3 uM measured after 24 hrs by Annexin V-FITC/propidium iodide staining based flow cytometry (reference value: 2.194%); type: functional
A-375 [2] = test: Induction of apoptosis in human A375 cells assessed as viable cells at 3 uM measured after 24 hrs by Annexin V-FITC/propidium iodide staining based flow cytometry (reference value: 90.123%); type: functional; details: read-out: Activity
A2780 = test: Cytotoxicity against human A2780 cells assessed as reduction in cell viability incubated for 72 hrs by SRB assay; type: functional, cell-based; details: Homo sapiens, A2780, 72 h; read-out: EC50
A-375 [3] = test: Induction of apoptosis in human A375 cells assessed as late apoptotic cells at 3 uM measured after 48 hrs by Annexin V-FITC/propidium iodide staining based flow cytometry (reference value: 5.108%); type: functional
A-375 [4] = test: Induction of apoptosis in human A375 cells assessed as cell shrinkage at 3 uM measured after 48 hrs by microscopic analysis; type: functional, cell-based
Summary of the method: (§1)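 A375 cells treated at 3.0, 4.8 or 6.2 µM and inspected by light microscopy after 24 h or 48 h. Cell number and morphology were scored for apoptotic features: shrinkage, strangulation and blebbing.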

A-375 [5] = test: Cytotoxicity against human A-375 cells assessed as reduction in cell viability incubated for 72 hrs by SRB assay; type: functional, cell-based; details: Homo sapiens, A-375, 72 h; read-out: EC50
FaDu = test: Cytotoxicity against human FaDu cells assessed as reduction in cell viability incubated for 72 hrs by SRB assay; type: functional, cell-based; details: Homo sapiens, FaDu, 72 h; read-out: EC50
A-375 [6] = test: Induction of apoptosis in human A375 cells assessed as blebbing at 3 uM measured after 48 hrs by microscopic analysis; type: functional, cell-based; summary of the method: as §1
MCF7 = test: Cytotoxicity against human MCF7 cells assessed as reduction in cell viability incubated for 72 hrs by SRB assay; type: functional, cell-based; details: Homo sapiens, MCF7, 72 h; read-out: EC50
A-375 [7] = test: Cell cycle arrest in human A375 cells assessed as accumulation at S phase measured after 24 hrs by propidium iodide staining based flow cytometry (reference value: 47.46%); type: functional
A-375 [8] = test: Induction of apoptosis in human A375 cells assessed as necrotic cells at 3 uM measured after 48 hrs by Annexin V-FITC/propidium iodide staining based flow cytometry (reference value: 0.547%); type: functional
A-375 [9] = test: Cell cycle arrest in human A375 cells assessed as accumulation at G1 phase measured after 48 hrs by propidium iodide staining based flow cytometry (reference value: 57.3%); type: functional
A-375 [10] = test: Induction of apoptosis in human A375 cells assessed as strangulation at 3 uM measured after 48 hrs by microscopic analysis; type: functional, cell-based; summary of the method: as §1
A-375 [11] = test: Cell cycle arrest in human A375 cells assessed as accumulation at S phase measured after 48 hrs by propidium iodide staining based flow cytometry (reference value: 31.3%); type: functional
NIH3T3 = test: Cytotoxicity against mouse NIH3T3 cells assessed as reduction in cell viability incubated for 72 hrs by SRB assay; type: cell-based; details: Mus musculus, NIH3T3, 72 h; read-out: EC50
[12] = Selectivity ratio of EC50 for mouse NIH3T3 cells to EC50 for human FaDu cells
A-375 [13] = test: Cell cycle arrest in human A375 cells assessed as accumulation at G2/M phase measured after 48 hrs by propidium iodide staining based flow cytometry (reference value: 10.83%); type: functional
HT-29 = test: Cytotoxicity against human HT-29 cells assessed as reduction in cell viability incubated for 72 hrs by SRB assay; type: functional, cell-based; details: Homo sapiens, HT-29, 72 h; read-out: EC50
A-375 [14] = test: Induction of apoptosis in human A375 cells at 3 uM measured after 24 hrs by microscopic analysis; type: functional, cell-based; summary of the method: as §1
[15] = Selectivity ratio of EC50 for mouse NIH3T3 cells to EC50 for human MCF7 cells; type: toxicity; details: NIH3T3 cells versus MCF7 cells, read-out: Ratio EC50
A-375 [16] = test: Cell cycle arrest in human A375 cells assessed as accumulation at subG1 phase measured after 24 hrs by propidium iodide staining based flow cytometry (reference value: 0.46%); type: functional
[17] = Selectivity ratio of EC50 for mouse NIH3T3 cells to EC50 for human HT-29 cells; type: toxicity; details: NIH3T3 cells versus HT-29 cells, read-out: Ratio EC50
A-375 [18] = test: Cell cycle arrest in human A375 cells assessed as accumulation at G1 phase measured after 24 hrs by propidium iodide staining based flow cytometry (reference value: 44.59%); type: functional
A-375 [19] = test: Induction of apoptosis in human A375 cells assessed as necrotic cells at 3 uM measured after 24 hrs by Annexin V-FITC/propidium iodide staining based flow cytometry (reference value: 0.331%); type: functional
A-375 [20] = test: Induction of apoptosis in human A375 cells assessed as late apoptotic cells at 3 uM measured after 24 hrs by Annexin V-FITC/propidium iodide staining based flow cytometry (reference value: 7.352%); type: functional
A-375 [21] = test: Cell cycle arrest in human A375 cells assessed as accumulation at G2/M phase measured after 24 hrs by propidium iodide staining based flow cytometry (reference value: 7.48%); type: functional
A-375 [22] = test: Induction of apoptosis in human A375 cells assessed as viable cells at 3 uM measured after 48 hrs by Annexin V-FITC/propidium iodide staining based flow cytometry (reference value: 92.723%); type: functional; details: read-out: Activity
A-375 [23] = test: Induction of apoptosis in human A375 cells assessed as early apoptotic cells at 3 uM measured after 48 hrs by Annexin V-FITC/propidium iodide staining based flow cytometry (reference value: 1.622%); type: functional
A-375 [24] = test: Cell cycle arrest in human A375 cells assessed as accumulation at subG1 phase measured after 48 hrs by propidium iodide staining based flow cytometry (reference value: 0.57%); type: functional
[25] = Selectivity ratio of EC50 for mouse NIH3T3 cells to EC50 for human A2780 cells; type: toxicity; details: NIH3T3 cells versus A2780 cells, read-out: Ratio EC50

## C=C(C)[C@@H]1CC[C@]2(C(=O)Nc3cncc4ccccc34)CC[C@]3(C)[C@H](CC[C@@H]4[C@@]5(C)CC[C@H](OC(C)=O)C(C)(C)[C@@H]5CC[C@]43C)[C@@H]12
A-375 [1]
  Activity: 8.551%
A-375 [2]
  viability at 3 µM: 83.5%
A2780
  EC50: 2160 nM
A-375 [3]
  Activity: 21.382%
A-375 [4]
  Activity: Active
A-375 [5]
  EC50: 1480 nM
FaDu
  EC50: 2260 nM
A-375 [6]
  Activity: Active
MCF7
  EC50: 4650 nM
A-375 [7]
  Activity: 36.56%
A-375 [8]
  Activity: 1.115%
A-375 [9]
  Activity: 41.85%
A-375 [10]
  Activity: Active
A-375 [11]
  Activity: 34.84%
NIH3T3
  EC50: > 135000 nM
[12]
  Ratio EC50: 59.7
A-375 [13]
  Activity: 0%
HT-29
  EC50: > 30000 nM
A-375 [14]
  Activity: Active
[15]
  selectivity ratio: 29
A-375 [16]
  Activity: 2.38%
[17]
  selectivity ratio: 4.5
A-375 [18]
  Activity: 61.06%
A-375 [19]
  Activity: 0.351%
A-375 [20]
  Activity: 9.649%
A-375 [21]
  Activity: 0%
A-375 [22]
  viability at 3 µM: 33.2%
A-375 [23]
  Activity: 44.309%
A-375 [24]
  Activity: 23.32%
[25]
  selectivity ratio: 62.5
